Experimental data from PubChem BioAssay.
Active and inactive are the calls of the source.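 Rule for the calls, unless noted: active = Her2 level under about 52% in both replicate screens, with viability over 70% of control (limit read from the data); inconclusive = Her2 under the limit in one screen only, or viability under 70%; inactive = Her2 level above the set limit.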

Experiments:
[1] = reducers of endogenous Her2 protein level, primary screen, SKBR3 breast tumor cells, AlphaScreen, ATP viability (AID 461); details: 18-24 h, measured here: SKBR3 viability, ATP luminescence, at 10 µM;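 for Her2 level: lower value means less Her2 protein in the cells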;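 for viability: percent of carrier control wells set as 100% viability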
[2] = biological target: Receptor tyrosine-protein kinase erbB-2 (Homo sapiens) (UniProt P04626); experiment: as above; details: 18-24 h, at 10 µM, stronger effect = lower value
[3] = SK-BR-3 cell growth inhibitors, pilot screen, 24 h, human (AID 572;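 active = viability at or below 10% of carrier control in both of two separate runs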;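 note: compound exposure lasted between 18 and 24 h rather than exactly 24 h; 100% = carrier-treated control wells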); details: SK-BR-3 viability, CellTiter-Glo luminescence, at 10 µM, stronger effect = lower value
[4] = HUVEC growth inhibition – cell-based, human, primary screen (AID 575;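 active = viability at or below 30% in both replicate assays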;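 note: 100% = median of untreated cell wells with 0.1% DMSO on each plate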); details: HUVEC proliferation, CellTiter-Glo luminescence, 72 h; at 10 µM; stronger effect = lower value
Summary of the method: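 System: primary human umbilical vein endothelial cells; Quantity: 1250 endothelial cells in each well; Buffer or medium: supplemented EBM, 2% fetal bovine serum; Doses: one dose, 10 µM final, 0.1% DMSO; Incubation: 72 h compound incubation; Technique: ATP-based CellTiter-Glo luminescent read; Evaluation: percent of median DMSO-control luminescence; Controls: vehicle and MePR control wells.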

[5] = growth inhibitors of H69AR lung tumor, primary screen, human, duplicate replicates (AID 580;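 active = viability at or under a set limit in both replicates, limit being median viability minus 3 SD, cut at about 48% in these data, passing the limit was not always enough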;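 note: 100% = mean luminescence of untreated wells and 0% = no signal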); details: H69AR lung tumor cells viability, ATP luminescence, 72 h; at 10 µM; stronger effect = lower value
[6] = reversal of MRP1-mediated doxorubicin resistance, pilot screen, H69AR cells, doxorubicin co-treatment (AID 601;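 active = viability loss from added drug above about 55%, and viability with drug at most 40%, in both replicates, limit read from the data, passing the limit was not always enough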); details: CellTiter-Glo, 72 h, at 10 µM; for differential viability (reversal): stronger effect = higher value
[7] = 384-well plate pilot, post-Golgi transport modulator project, inhibition of yeast transport mutant growth (AID 636; in the data active = inhibition above about 31%); details: absorbance 615 nm, about 18 h, stronger effect = higher value
[8] = growth suppression of yeast trafficking mutant, preliminary HTS, modulators of trafficking downstream of Golgi apparatus project, 1536-format plate, OD 615 nm (AID 637; in the data active = inhibition above about 30%); details: yeast transport mutant growth, absorbance 615 nm, 18 h; stronger effect = higher value
[9] = H69AR cells + 2 uM doxorubicin, measured here: viability with 2 uM doxorubicin, stronger effect = lower value
[10] = H69AR cells, compound alone cytotoxicity

Sequence of Receptor tyrosine-protein kinase erbB-2 (Homo sapiens) (P04626 whole entry, looked up): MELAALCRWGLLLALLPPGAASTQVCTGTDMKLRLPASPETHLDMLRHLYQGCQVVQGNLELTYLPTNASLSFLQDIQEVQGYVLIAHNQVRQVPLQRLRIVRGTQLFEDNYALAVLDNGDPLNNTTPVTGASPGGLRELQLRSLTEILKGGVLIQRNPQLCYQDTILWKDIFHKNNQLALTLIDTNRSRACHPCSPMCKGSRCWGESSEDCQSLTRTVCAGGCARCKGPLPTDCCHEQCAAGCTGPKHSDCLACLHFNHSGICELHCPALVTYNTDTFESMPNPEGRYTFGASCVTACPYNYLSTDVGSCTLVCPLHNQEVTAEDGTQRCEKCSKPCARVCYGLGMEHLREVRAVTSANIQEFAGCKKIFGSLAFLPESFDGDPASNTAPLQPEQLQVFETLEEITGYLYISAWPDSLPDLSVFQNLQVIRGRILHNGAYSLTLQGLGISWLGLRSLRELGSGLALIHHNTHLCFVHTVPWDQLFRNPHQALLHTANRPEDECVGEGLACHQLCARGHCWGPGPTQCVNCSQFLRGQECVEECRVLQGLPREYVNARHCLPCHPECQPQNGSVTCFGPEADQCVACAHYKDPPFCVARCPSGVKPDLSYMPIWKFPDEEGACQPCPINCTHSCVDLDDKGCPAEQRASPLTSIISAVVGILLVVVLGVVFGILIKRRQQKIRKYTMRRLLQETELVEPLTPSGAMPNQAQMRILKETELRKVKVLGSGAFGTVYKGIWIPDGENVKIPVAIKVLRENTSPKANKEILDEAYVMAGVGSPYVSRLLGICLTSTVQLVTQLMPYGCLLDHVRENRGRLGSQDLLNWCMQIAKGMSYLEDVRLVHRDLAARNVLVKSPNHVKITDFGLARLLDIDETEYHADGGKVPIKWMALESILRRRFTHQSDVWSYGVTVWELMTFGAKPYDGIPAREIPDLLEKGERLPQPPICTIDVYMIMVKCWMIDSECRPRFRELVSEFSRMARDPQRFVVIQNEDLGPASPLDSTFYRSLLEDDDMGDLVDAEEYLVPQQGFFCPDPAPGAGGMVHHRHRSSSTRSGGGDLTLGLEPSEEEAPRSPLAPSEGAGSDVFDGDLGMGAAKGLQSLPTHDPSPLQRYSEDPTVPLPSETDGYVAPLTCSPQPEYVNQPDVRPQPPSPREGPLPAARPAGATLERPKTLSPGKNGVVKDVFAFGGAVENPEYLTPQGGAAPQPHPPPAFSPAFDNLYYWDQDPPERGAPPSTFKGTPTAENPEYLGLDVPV

SMILES	viability [1]	Her2 level [2]	viability [3]	viability [4]	viability [5]	differential viability (reversal) ([6]; H69AR cells + 2 uM doxorubicin)	viability [6, 9]	viability [6, 10]	inhibition [7]	inhibition [8]
CCN(CC)CC(C)CNC(=O)CC(C(=O)N1CCc2ccccc21)n1ccnc1 (stereo not given)	88.5%	106% (inactive)	88.5% (inactive)	104% (inactive)	95.9% (inactive)	-7.88% (inactive)	104%	95.9%	0.52% (inactive)	-9.34% (inactive)
COc1ccc(CN2CC(C(=O)NCCCOC(C)C)CC2=O)cc1 (stereo not given)	101%	90.5% (inactive)	101% (inactive)	107% (inactive)	99.1% (inactive)	3.83% (inactive)	95.2%	99.1%	-2.11% (inactive)	0.81% (inactive)
Nc1c(C(=O)NCCc2ccccc2)nnn1Cc1ccccc1	108%	97.5% (inactive)	108% (inactive)	89% (inactive)	95.8% (inactive)	11.2% (inactive)	84.7%	95.8%	-8.55% (inactive)	-1.45% (inactive)
C/C(NC1CCCC1)=C(/C#N)C(N)=O	108%	99% (inactive)	108% (inactive)	116% (inactive)	111% (inactive)	10.3% (inactive)	101%	111%	-4.21% (inactive)	3.11% (inactive)
CCOC(=O)C1=C(CC)Nc2ccccc2N=C1NC(=O)Cn1cnc2ccccc2c1=O	96%	80.5% (inactive)	96% (inactive)	97.1% (inactive)	103% (inactive)	20.2% (inactive)	82.3%	103%	-5.07% (inactive)	2.9% (inactive)
CC(=O)NCCn1c(SCC(=O)NCC2CCCO2)nc2ccccc2c1=O (stereo not given)	95%	99% (inactive)	95% (inactive)	109% (inactive)	98.5% (inactive)	10.1% (inactive)	88.4%	98.5%	-0.26% (inactive)	-8.1% (inactive)
CCOc1ccc(C(=O)N2CCN(C(=O)c3ccco3)CC2)cc1OCC	110%	85% (inactive)	110% (inactive)	85.8% (inactive)	94.3% (inactive)	0.255% (inactive)	94%	94.3%	-3.47% (inactive)	-0.79% (inactive)
O=C1C2CC=CCC2C(=O)N1c1ccc(Cc2ccncc2)cc1 (stereo not given)	88%	96.5% (inactive)	88% (inactive)	83.8% (inactive)	100% (inactive)	2.21% (inactive)	97.8%	100%	0.78% (inactive)	-5.74% (inactive)
Cc1nn(-c2ccc(F)cc2)c(C)c1NS(=O)(=O)c1ccc(Cl)cc1	106%	85% (inactive)	106% (inactive)	90.9% (inactive)	77% (inactive)	-5.18% (inactive)	82.2%	77%	-8.27% (inactive)	-2.79% (inactive)
Cc1ccc(-n2ncc3c(=O)n(CC(=O)NC4CCCCC4)cnc32)cc1C	105%	108% (inactive)	105% (inactive)	92.7% (inactive)	87.4% (inactive)	1.56% (inactive)	85.8%	87.4%	-3.68% (inactive)	-1.13% (inactive)
COc1ccc(-c2onc(C)c2-c2ccccc2)c(O)c1	99.5%	73% (inactive)	99.5% (inactive)	79.6% (inactive)	18.5% (active)	-44.4% (inactive)	62.9%	18.5%	-4.53% (inactive)	0.32% (inactive)
O=C(CSc1nnc(Cc2ccccc2)n1C1CCCCC1)N1CCOCC1	92.5%	110% (inactive)	92.5% (inactive)	97.9% (inactive)	95.6% (inactive)	6.44% (inactive)	89.2%	95.6%	-3.03% (inactive)	-3.97% (inactive)
Cc1ccc(-n2nc(C(=O)N3CCN(C)CC3)c3c4ccccc4n(C)c3c2=O)cc1	90.5%	80% (inactive)	90.5% (inactive)	99.9% (inactive)	96.8% (inactive)	2.81% (inactive)	93.9%	96.8%	-1.97% (inactive)	-1.61% (inactive)
CCC1c2ccc(C)n2CCN1C(=O)Nc1ccccc1OC (stereo not given)	89.5%	69.5% (inactive)	89.5% (inactive)	97.7% (inactive)	78.9% (inactive)	-10.8% (inactive)	89.7%	78.9%	-6.13% (inactive)	4.59% (inactive)
CCCn1c(SCC(=O)NCCc2ccccc2)nnc1-c1ccccn1	97.5%	100% (inactive)	97.5% (inactive)	108% (inactive)	93.9% (inactive)	-11.1% (inactive)	105%	93.9%	-2.8% (inactive)	-5.16% (inactive)
O=C(CC(C(=O)N1CCc2ccccc21)n1ccnc1)NCc1cccnc1 (stereo not given)	100%	100% (inactive)	100% (inactive)	97.9% (inactive)	89.1% (inactive)	-10.9% (inactive)	100%	89.1%	1.17% (inactive)	1.8% (inactive)
COc1ccccc1N=Cc1nc(-c2ccccc2)oc1OC(C)=O	99%	82.5% (inactive)	99% (inactive)	79.2% (inactive)	63.1% (inactive)	-13.8% (inactive)	76.8%	63.1%	-4.61% (inactive)	-2.38% (inactive)
CCCOC(=O)CSc1nc(N)c(C#N)c(CC)c1C#N	99.5%	116% (inactive)	99.5% (inactive)	105% (inactive)	94.6% (inactive)	0.73% (inactive)	93.9%	94.6%	2% (inactive)	0.16% (inactive)
COC(=O)c1ccccc1NC(=O)C1CCCCC1C(=O)O (stereo not given)	103%	116% (inactive)	103% (inactive)	91% (inactive)	90.3% (inactive)	-1.56% (inactive)	91.8%	90.3%	-2.93% (inactive)	-9.52% (inactive)
CCN=C1SC(CC(=O)Nc2ccccc2)C(=O)N1CC (stereo not given)	98.5%	91.5% (inactive)	98.5% (inactive)	122% (inactive)	105% (inactive)	10% (inactive)	94.9%	105%	-1.92% (inactive)	-1.33% (inactive)
COc1ccc(C2C(C(=O)c3sc(C)nc3C)=C(O)C(=O)N2CCN(C)C)cc1OC (stereo not given)	108%	111% (inactive)	108% (inactive)	99.3% (inactive)	86.7% (inactive)	-8.1% (inactive)	94.8%	86.7%	-2.27% (inactive)	-2.79% (inactive)
CCOc1cc(N2CCOCC2)c(OCC)cc1NC(=O)CSc1cccc[n+]1[O-]	128%	93% (inactive)	128% (inactive)	94% (inactive)	86.8% (inactive)	1.93% (inactive)	84.8%	86.8%	-5.26% (inactive)	-4% (inactive)
COc1ccc(OC)c(NC(=O)CCN2CCN(c3ccccc3F)CC2)c1	94.5%	106% (inactive)	94.5% (inactive)	90.8% (inactive)	97.8% (inactive)	13.1% (inactive)	84.7%	97.8%	-4.93% (inactive)	-8.39% (inactive)
COc1ccc2c(-c3cccnc3)cc(=O)[nH]c2c1	116%	93.5% (inactive)	116% (inactive)	87.2% (inactive)	96% (inactive)	8.77% (inactive)	87.2%	96%	-6.4% (inactive)	4.43% (inactive)
CCOC(=O)c1ccc(NC(=O)CSCc2ccco2)cc1	108%	100% (inactive)	108% (inactive)	81.9% (inactive)	87.7% (inactive)	8.33% (inactive)	79.4%	87.7%	-5.45% (inactive)	-2.62% (inactive)
N#Cc1c(/N=C/c2ccco2)sc2c1CCC2	99%	139% (inactive)	99% (inactive)	85.2% (inactive)	85.7% (inactive)	-1.43% (inactive)	87.1%	85.7%	-2.76% (inactive)	11.2% (inactive)
CCCS(=O)(=O)N1CCC(C(=O)N2CCCC2)CC1	112%	93% (inactive)	112% (inactive)	115% (inactive)	95% (inactive)	3.92% (inactive)	91.1%	95%	-3.55% (inactive)	-0.82% (inactive)
CCCc1nnc(NC(=O)CCC(=O)N2CCN(CCOc3ccc(C)cc3)CC2)s1	93.5%	74% (inactive)	93.5% (inactive)	92% (inactive)	93.2% (inactive)	-6.29% (inactive)	99.4%	93.2%	-4.03% (inactive)	-2.83% (inactive)
